From ChEMBL document CHEMBL4354843, “Structure-Based Design of a Potent and Selective Covalent Inhibitor for SRC Kinase That Targets a P-Loop Cysteine” (J Med Chem, 2020)
Calls of active or inactive are those of the source. No cut-off for these calls is given here.

Tests used:
[1] = system: Phosphatidylinositol 4,5-bisphosphate 3-kinase catalytic subunit alpha isoform (Homo sapiens), P42336 [E545A]; assay: Binding affinity to human partial length PIK3CA E545A mutant (R108 to N1068 residues) expressed in mammalian expression system assessed as residual binding level at 1 uM by Kinomescan method relative to control
How it was run: (§1)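 KinomeScan active site-directed competition binding panel (468 kinases), compound tested at 1 μM. Result expressed as remaining kinase signal versus DMSO control (percent of control).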

[2] = system: Phosphatidylinositol 4,5-bisphosphate 3-kinase catalytic subunit alpha isoform (Homo sapiens), P42336 [H1047Y]; assay: Binding affinity to human partial length PIK3CA H1047Y mutant (R108 to N1068 residues) expressed in mammalian expression system assessed as residual binding level at 1 uM by Kinomescan method relative to control; how it was run: as §1
[3] = target: Serine/threonine-protein kinase RIO1 (Homo sapiens) (UniProt Q9BRS2); assay: Binding affinity to wild-type human full length RIOK1 (M1 to K568 residues) expressed in bacterial expression system assessed as residual binding level at 1 uM by Kinomescan method relative to control
How it was run: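 Active-site-directed competition binding screen across a 468-kinase panel, run with the test compound at 1 μM. The read-out is the kinase signal remaining relative to a DMSO control, reported as a percentage. […]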

[4] = system: Epidermal growth factor receptor (Homo sapiens), P00533 [L861Q]; assay: Binding affinity to human partial length EGFR L861Q mutant (R669 to V1011 residues) expressed in bacterial expression system assessed as residual binding level at 1 uM by Kinomescan method relative to control; how it was run: as §1
[5] = target: RAC-beta serine/threonine-protein kinase (Homo sapiens) (UniProt P31751); assay: Binding affinity to wild-type human partial length AKT2 expressed in bacterial expression system assessed as residual binding level at 1 uM by Kinomescan method relative to control
[6] = system: Tyrosine-protein kinase ABL1 (Homo sapiens), P00519 [E255K]; assay: Binding affinity to human phosphorylated ABL1 E255K mutant (S229 to K512 residues) expressed in mammalian expression system assessed as residual binding level at 1 uM by Kinomescan method relative to control; how it was run: as §1
[7] = target: Receptor tyrosine-protein kinase erbB-2 (Homo sapiens) (UniProt P04626); assay: Binding affinity to wild-type human partial length ERBB2 (K646 to V1225 residues) expressed in mammalian expression system assessed as residual binding level at 1 uM by Kinomescan method relative to control
How it was run: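 Active-site-directed competition binding panel of 468 kinases (KinomeScan), compound at 1 μM. The read-out is kinase remaining bound, given as a percentage of the DMSO control. […]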

[8] = target: Ribosomal protein S6 kinase alpha-5 (Homo sapiens) (UniProt O75582); assay: Binding affinity to wild-type human partial length C-terminal RPS6KA5 kinase domain 2 (V390 to T718 residues) expressed in bacterial expression system assessed as residual binding level at 1 uM by Kinomescan method relative to control
[9] = target: CDK4/Cyclin D3 (Homo sapiens) (UniProt P11802+P30281); assay: Binding affinity to wild-type human full length CDK4/cyclinD3 (M1 to E303 residues) expressed in mammalian expression system assessed as residual binding level at 1 uM by Kinomescan method relative to control
How it was run: (§2)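 Active-site-directed KinomeScan competition binding panel covering 468 kinases, compound tested at 1 μM. Each readout is the kinase signal remaining with compound, expressed as a percentage of the DMSO control. […]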

[10] = target: Tyrosine-protein kinase ITK/TSK (Homo sapiens) (UniProt Q08881); assay: Binding affinity to wild-type human partial length ITK (R335 to L620 residues) expressed in bacterial expression system assessed as residual binding level at 1 uM by Kinomescan method relative to control
[11] = target: Serine/threonine-protein kinase STK11 (Homo sapiens) (UniProt Q15831); assay: Binding affinity to wild-type human full length LKB1 (M1 to Q433 residues) expressed in bacterial expression system assessed as residual binding level at 1 uM by Kinomescan method relative to control; how it was run: as §2
[12] = target: Dual specificity mitogen-activated protein kinase kinase 7 (Homo sapiens) (UniProt O14733); assay: Binding affinity to wild-type human full length MKK7 (M1 to R419 residues) expressed in mammalian expression system assessed as residual binding level at 1 uM by Kinomescan method relative to control
How it was run: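 KinomeScan, an active site-directed competition binding panel of 468 kinases. The test compound was at 1 μM. The readout is remaining kinase binding as a percentage of the DMSO control. Scores above 35% were treated as weak binding and not listed.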

[13] = target: Non-receptor tyrosine-protein kinase TYK2 (Homo sapiens) (UniProt P29597); assay: Binding affinity to wild-type human partial length TYK2 JH2 pseudokinase domain (G556 to D888 residues) expressed in mammalian expression system assessed as residual binding level at 1 uM by Kinomescan method relative to control
[14] = system: Receptor-type tyrosine-protein kinase FLT3 (Homo sapiens), P36888 [D835Y]; assay: Binding affinity to human partial length FLT3 D835Y mutant (Q580 to Y969 residues) expressed in bacterial expression system assessed as residual binding level at 1 uM by Kinomescan method relative to control; how it was run: as §1
[15] = target: Dual specificity mitogen-activated protein kinase kinase; MEK1/2 (Homo sapiens) (UniProt P36507+Q02750); assay: Inhibition of MEK1/2 in human NCI-H1975 cells assessed as blocking of MEK1/2 pulldown at 1 uM in presence of TL13-68 incubated for 2 hrs by Western blot analysis; assay type: cell-based
How it was run: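 H1975 or HCC827 cells treated with 1 μM compound or DMSO for 2 h, rinsed twice in cold PBS, and lysed in M-PER with protease/phosphatase inhibitors. Lysate rocked overnight at 4 °C with 1 μM TL13-68, then streptavidin pulldown with five cold washes. Bound kinases detected by Western blot. Two independent experiments.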

[16] = target: Serine/threonine-protein kinase 24 (Homo sapiens) (UniProt Q9Y6E0); assay: Binding affinity to wild-type human partial length MST3 (A30 to S311 residues) expressed in bacterial expression system assessed as residual binding level at 1 uM by Kinomescan method relative to control
[17] = target: Dual specificity tyrosine-phosphorylation-regulated kinase 2 (Homo sapiens) (UniProt Q92630); assay: Binding affinity to wild-type human full length DYRK2 (M1 to S528 residues) expressed in mammalian expression system assessed as residual binding level at 1 uM by Kinomescan method relative to control; how it was run: as §2
[18] = target: Cyclin-dependent kinase 3 (Homo sapiens) (UniProt Q00526); assay: Binding affinity to wild-type human full length CDK3 (M1 to H305 residues) expressed in bacterial expression system assessed as residual binding level at 1 uM by Kinomescan method relative to control; how it was run: as §2
Chain of Cyclin-dependent kinase 3 (Homo sapiens) (Q00526 whole entry, looked up, the tested form may be a part): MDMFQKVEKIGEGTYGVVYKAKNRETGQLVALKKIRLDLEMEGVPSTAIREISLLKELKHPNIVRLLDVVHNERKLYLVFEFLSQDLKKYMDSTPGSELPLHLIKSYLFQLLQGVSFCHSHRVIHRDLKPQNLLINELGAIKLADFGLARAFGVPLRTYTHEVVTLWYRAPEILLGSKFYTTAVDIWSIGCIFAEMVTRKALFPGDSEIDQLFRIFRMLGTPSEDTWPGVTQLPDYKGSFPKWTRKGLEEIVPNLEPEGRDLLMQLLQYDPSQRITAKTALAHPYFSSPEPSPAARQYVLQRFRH

Chain of Serine/threonine-protein kinase RIO1 (Homo sapiens) (Q9BRS2 whole entry, the tested form may be a part): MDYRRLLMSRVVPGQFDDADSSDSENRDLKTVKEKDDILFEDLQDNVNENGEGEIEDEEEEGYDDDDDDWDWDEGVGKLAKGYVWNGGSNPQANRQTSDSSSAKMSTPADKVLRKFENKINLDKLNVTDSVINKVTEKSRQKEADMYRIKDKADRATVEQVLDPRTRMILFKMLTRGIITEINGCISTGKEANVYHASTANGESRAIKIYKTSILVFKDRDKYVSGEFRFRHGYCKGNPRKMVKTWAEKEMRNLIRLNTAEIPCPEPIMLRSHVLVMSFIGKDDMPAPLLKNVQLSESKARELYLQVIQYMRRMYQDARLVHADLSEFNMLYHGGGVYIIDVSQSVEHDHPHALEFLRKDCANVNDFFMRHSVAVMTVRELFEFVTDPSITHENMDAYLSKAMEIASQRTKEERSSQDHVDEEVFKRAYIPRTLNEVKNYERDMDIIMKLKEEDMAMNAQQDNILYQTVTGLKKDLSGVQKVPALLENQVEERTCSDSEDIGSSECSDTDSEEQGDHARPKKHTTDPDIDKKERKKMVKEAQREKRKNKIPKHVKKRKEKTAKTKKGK
Chain of Serine/threonine-protein kinase STK11 (Homo sapiens) (Q15831 whole entry, the tested form may be a part): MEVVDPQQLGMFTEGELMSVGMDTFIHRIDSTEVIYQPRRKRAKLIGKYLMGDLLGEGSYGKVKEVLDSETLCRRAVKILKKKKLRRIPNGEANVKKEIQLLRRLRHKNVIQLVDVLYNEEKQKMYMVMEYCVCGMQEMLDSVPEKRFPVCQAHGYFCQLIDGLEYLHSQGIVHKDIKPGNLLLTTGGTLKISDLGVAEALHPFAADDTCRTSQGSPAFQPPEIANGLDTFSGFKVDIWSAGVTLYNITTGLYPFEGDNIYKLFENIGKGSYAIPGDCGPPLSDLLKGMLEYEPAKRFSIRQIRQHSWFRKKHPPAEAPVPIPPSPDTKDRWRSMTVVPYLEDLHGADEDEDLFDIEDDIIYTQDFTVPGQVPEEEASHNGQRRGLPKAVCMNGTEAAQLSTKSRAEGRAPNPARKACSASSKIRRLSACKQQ
Chain of Ribosomal protein S6 kinase alpha-5 (Homo sapiens) (O75582 whole entry, looked up, the tested form may be a part): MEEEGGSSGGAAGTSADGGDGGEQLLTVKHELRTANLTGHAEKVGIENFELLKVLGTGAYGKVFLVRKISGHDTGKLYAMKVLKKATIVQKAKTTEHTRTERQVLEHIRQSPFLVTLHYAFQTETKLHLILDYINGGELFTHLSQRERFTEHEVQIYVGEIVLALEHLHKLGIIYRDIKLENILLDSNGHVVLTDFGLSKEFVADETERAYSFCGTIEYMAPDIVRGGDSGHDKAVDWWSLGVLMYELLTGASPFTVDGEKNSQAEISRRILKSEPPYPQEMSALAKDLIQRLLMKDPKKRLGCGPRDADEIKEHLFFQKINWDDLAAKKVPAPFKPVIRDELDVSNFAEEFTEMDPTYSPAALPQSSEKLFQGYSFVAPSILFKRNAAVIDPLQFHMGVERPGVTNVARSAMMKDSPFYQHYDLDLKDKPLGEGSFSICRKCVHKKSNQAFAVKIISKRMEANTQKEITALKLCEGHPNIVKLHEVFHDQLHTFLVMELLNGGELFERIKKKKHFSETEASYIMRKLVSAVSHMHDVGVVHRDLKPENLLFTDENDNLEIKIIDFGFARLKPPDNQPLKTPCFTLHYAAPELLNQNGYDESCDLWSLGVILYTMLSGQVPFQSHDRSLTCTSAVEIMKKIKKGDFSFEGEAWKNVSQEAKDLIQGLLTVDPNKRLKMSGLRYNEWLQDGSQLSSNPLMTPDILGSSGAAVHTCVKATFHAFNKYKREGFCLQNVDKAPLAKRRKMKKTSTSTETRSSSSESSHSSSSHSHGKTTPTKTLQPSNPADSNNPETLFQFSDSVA
Chain of Non-receptor tyrosine-protein kinase TYK2 (Homo sapiens) (P29597 whole entry, the tested form may be a part): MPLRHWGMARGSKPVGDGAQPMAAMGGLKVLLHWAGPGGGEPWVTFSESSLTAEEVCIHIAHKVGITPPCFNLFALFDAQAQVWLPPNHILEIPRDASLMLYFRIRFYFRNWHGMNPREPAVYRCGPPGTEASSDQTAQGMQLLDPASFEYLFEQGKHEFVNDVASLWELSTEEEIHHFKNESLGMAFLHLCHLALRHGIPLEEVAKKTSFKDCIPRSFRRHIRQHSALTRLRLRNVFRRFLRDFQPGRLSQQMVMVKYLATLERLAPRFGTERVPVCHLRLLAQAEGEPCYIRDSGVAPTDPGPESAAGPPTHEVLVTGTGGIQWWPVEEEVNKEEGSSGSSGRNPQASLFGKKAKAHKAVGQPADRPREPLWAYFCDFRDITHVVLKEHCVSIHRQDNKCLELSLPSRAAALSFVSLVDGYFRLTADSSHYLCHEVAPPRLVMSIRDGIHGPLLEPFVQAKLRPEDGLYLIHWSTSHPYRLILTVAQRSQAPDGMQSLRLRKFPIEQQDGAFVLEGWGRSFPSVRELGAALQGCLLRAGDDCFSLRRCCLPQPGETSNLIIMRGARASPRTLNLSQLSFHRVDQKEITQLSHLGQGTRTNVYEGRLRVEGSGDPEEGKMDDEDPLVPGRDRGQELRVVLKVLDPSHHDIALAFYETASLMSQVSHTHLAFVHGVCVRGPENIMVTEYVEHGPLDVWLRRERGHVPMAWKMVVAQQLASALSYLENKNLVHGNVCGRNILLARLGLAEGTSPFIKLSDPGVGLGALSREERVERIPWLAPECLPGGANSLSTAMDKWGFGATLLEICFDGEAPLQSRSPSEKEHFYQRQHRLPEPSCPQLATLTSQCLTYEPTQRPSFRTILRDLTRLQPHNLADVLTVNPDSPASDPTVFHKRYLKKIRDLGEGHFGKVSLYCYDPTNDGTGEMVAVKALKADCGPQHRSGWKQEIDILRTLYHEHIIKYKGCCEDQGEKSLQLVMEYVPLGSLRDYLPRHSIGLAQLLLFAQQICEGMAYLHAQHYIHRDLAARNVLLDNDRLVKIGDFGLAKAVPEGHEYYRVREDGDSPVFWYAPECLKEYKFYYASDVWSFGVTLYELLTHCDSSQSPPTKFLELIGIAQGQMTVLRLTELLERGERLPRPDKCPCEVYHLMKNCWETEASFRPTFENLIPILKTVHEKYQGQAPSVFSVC
Chain of RAC-beta serine/threonine-protein kinase (Homo sapiens) (P31751 whole entry, the tested form may be a part): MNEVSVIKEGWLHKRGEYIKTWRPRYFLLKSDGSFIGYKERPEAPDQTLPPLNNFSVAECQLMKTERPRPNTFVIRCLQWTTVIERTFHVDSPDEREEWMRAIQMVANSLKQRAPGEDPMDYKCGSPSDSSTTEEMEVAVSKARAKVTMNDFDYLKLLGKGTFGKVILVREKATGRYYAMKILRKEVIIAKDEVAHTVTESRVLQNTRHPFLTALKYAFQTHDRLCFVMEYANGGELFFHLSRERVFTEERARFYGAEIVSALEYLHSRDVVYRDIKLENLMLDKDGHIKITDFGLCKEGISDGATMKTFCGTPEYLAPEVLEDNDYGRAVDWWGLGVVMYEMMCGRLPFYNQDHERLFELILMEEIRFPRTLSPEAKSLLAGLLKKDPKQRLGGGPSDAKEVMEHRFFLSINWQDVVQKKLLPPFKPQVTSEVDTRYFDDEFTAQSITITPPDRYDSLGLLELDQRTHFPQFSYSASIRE
Chain of Receptor tyrosine-protein kinase erbB-2 (Homo sapiens) (P04626 whole entry, the tested form may be a part): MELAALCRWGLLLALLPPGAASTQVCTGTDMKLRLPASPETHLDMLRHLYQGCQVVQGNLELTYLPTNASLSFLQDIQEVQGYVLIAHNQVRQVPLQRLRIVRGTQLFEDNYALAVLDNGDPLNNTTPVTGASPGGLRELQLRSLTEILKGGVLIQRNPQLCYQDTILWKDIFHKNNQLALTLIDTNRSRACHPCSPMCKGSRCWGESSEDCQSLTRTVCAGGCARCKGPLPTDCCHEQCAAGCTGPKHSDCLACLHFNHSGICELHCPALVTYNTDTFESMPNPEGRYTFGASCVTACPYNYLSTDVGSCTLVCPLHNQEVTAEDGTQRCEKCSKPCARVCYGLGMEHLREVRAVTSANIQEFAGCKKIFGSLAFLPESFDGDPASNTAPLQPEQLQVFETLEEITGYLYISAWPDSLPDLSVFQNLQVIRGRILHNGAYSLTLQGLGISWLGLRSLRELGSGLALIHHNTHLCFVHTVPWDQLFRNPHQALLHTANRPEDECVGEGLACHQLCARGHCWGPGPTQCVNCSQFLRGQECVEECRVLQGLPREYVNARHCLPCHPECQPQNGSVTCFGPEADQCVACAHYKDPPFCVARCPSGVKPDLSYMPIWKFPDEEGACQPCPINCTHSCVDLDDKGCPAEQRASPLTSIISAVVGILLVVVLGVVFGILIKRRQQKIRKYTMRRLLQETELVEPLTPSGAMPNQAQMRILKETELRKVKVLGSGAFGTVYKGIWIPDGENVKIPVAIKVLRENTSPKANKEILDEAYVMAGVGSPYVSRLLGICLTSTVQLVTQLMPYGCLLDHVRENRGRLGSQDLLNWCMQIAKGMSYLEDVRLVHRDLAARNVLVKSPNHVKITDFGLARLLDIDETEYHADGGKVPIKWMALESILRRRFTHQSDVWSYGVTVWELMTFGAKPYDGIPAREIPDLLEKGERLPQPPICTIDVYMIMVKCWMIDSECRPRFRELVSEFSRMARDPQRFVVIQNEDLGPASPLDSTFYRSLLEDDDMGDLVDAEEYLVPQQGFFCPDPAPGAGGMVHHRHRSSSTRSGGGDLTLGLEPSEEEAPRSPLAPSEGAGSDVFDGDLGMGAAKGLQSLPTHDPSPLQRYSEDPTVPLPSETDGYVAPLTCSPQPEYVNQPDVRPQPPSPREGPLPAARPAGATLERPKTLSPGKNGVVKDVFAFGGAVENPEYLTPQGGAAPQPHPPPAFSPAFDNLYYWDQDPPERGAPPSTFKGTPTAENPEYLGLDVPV

## C=CC(=O)Nc1ccccc1Nc1nc(Nc2ccc(N3CCN(C)CC3)cc2)ncc1C(=O)Nc1c(C)cccc1Cl
[1]
  Activity: 94%
[2]
  Activity: 100%
[3]
  Activity: 100%
[4]
  Activity: 55%
[5]
  Activity: 100%
[6]
  Activity: 0.15%
[7]
  Activity: 63%
[8]
  Activity: 100%
[9]
  Activity: 100%
[10]
  Activity: 100%
[11]
  Activity: 100%
[12]
  Activity: 96%
[13]
  Activity: 100%
[14]
  Activity: 100%
[15]
  inhibition: inactive
[16]
  Activity: 100%
[17]
  Activity: 89%
[18]
  Activity: 100%
